Experimental data reported in PMC10879835 (Saudi Journal of Biological Sciences, 2024).

Legend:
Anti-oxidant DPPH assay = conditions: 30 mins, absorbance at 515 nm
Summary of the method: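 Lipid-nanoparticle and solution formulations of the test compound were made as 1 mg/ml stocks in methanol and diluted to 1–50 ug/ml. Ascorbic acid was the control. Each dilution was mixed 1:1 by volume with 200 μM DPPH. Absorbance at 515 nm was read after 30 min against a methanol blank. % inhibition was taken […], and IC50 came from regression of mean % inhibition on log concentration.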

α-amylase = assay: α-Amylase inhibitory assay; assay type: biochemical; conditions: at 100 µg/mL
Summary of the method: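 DNS method. Test compound at 25, 50, 100 and 200 µg/ml, or acarbose at 100 µg/ml as reference, was preincubated 30 min with α-amylase diluted in 20 mM sodium phosphate buffer pH 6.9. 1% w/w starch was then added and the mix held 15 min at 37 ± 0.5 °C. The reaction was stopped with DNS reagent and heated 5 min in boiling water, then read at 540 nm. % inhibition was calculated against a no-sample control and a no-enzyme blank.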

α-glucosidase = assay: α-Glucosidase inhibitory assay; assay type: biochemical
Summary of the method: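 Test sample was preincubated 15 min at 37 °C with α-glucosidase solution (1 U/mL in 0.1 M potassium phosphate buffer, pH 6.8). 5 mM p-nitrophenyl-α-D-glucopyranoside solution was added, with a further 15 min incubation. The reaction was stopped with 0.2 M sodium carbonate and read at 405 nm. Acarbose was the positive control. % inhibition came from control and blank absorbances.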

[1] = Solubility of MG in solid lipids and surfactants; assay type: physicochemical; conditions: in Labrafil M 2130 CS
Summary of the method: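 1 g of each solid lipid was held in a vial on a magnetic stirrer above its melting point. Test compound was added in increments until saturation, and the amount dissolved was recorded. Samples were filtered through a 0.45 membrane to remove undissolved solid.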

For O=C1O[C@H]([C@@H](O)CO)C(O)=C1O [AA, ascorbic acid], the “DPPH IC50” value (Anti-oxidant DPPH assay) was 23.33 µg/mL.

With C[C@H]1O[C@H](O[C@H]2[C@H](O)[C@@H](O)[C@@H](O[C@H]3[C@H](O)[C@@H](O)C(O)O[C@@H]3CO)O[C@@H]2CO)[C@H](O)[C@@H](O)[C@@H]1N[C@H]1C=C(CO)[C@@H](O)[C@H](O)[C@H]1O (stereo partly shown) [Acarbose] the α-amylase inhibitory effect (α-amylase) was 78.01 ± 7.45% and the α-glucosidase inhibition (α-glucosidase) was 63.43 ± 4.02%.

In the case of O=c1c2cc(O)c(O)cc2oc2cc(O)c([C@@H]3O[C@H](CO)[C@@H](O)[C@H](O)[C@H]3O)c(O)c12 [Mangiferin], the “MG solubility in solid lipid” value [1] was 77.63 ± 5.78 mg/g.
